Format in all cases: functional, cell-based
The subject of one assay is HepG2. Nature of the assay: Antiproliferative activity against human HepG2 cells after 24 hrs by MTT assay. The conditions noted are these: HepG2, 24 h. In outline: (§1)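 MTT proliferation assay on HUVECs and on HepG2, A375, U251, B16 and HCT116 cells. Results reported as IC50.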
For orientation: Formazan colour is commonly taken as a measure of viable cells.

The next assay relates to A-375. Description: Antiproliferative activity against human A375 cells after 24 hrs by MTT assay. The conditions noted are these: A-375, 24 h. In outline: as §1
The next assay relates to U-251. Nature of the assay: Antiproliferative activity against human U251 cells after 24 hrs by MTT assay. Conditions: U-251, 24 h. In outline: as §1
Another assay deals with B16. Nature of the assay: Antiproliferative activity against mouse B16 cells after 24 hrs by MTT assay. The conditions noted are these: B16, 24 h. In outline:
as §1

Assay [1] in a line: Antiproliferative activity against human HCT116 cells after 24 hrs by MTT assay. The conditions noted are these: HCT-116, 24 h. The gist of the method:
as §1

In the next assay the test system is HUVEC. Description: Antiproliferative activity against HUVEC after 24 hrs by MTT assay. The conditions noted are these: Homo sapiens. In outline: as §1

Each structure is given as a SMILES string.

Consider `CC1(C)C=Cc2c(ccc3c(=O)c(-c4cccc(C(F)(F)F)c4)coc23)O1`, for which the IC50 (with HepG2; with A-375; in the assay with U-251; in the assay on B16; in assay [1]; in the assay on HUVEC) was greater than 10 µM each time.

As for `COc1cccc(-c2coc3c4c(ccc3c2=O)OC(C)(C)C=C4)c1`, the IC50 (with HepG2; with A-375; in the assay on U-251; in the assay with B16; in assay [1]; with HUVEC) was greater than 10 µM each time.

Turning to `CC1(C)C=Cc2c(ccc3c(=O)c(-c4ccc(C=O)cc4)coc23)O1`, the IC50 (in the assay with HepG2; with A-375; in the assay with U-251; with B16; in assay [1]; in the assay with HUVEC) was greater than 10 µM in each case.

For `COc1cc(OC)c(-c2coc3cc(OCc4ccccc4C(F)(F)F)ccc3c2=O)cc1OC`, the IC50 (usually the concentration that gives 50% inhibition) with HepG2 was 6.55 µM; in the assay on A-375, greater than 10 µM; with U-251, greater than 10 µM; in the assay on B16 it was 8.55 µM; in assay [1], 4.76 µM; in the assay on HUVEC it was greater than 10 µM.

With `COc1cc(OC)c(-c2coc3cc(OCc4cccc(F)c4)ccc3c2=O)cc1OC`, the IC50 is 1.23 µM with HepG2; 1.3 µM with A-375; 3.51 µM in the assay on U-251; 2.44 µM in the assay with B16; 4.92 µM in assay [1]; 5.3 µM with HUVEC.

With `CC1(C)C=Cc2c(ccc3c(=O)c(-c4ccc(C(F)(F)F)cc4Cl)coc23)O1`, the concentration for half-maximal inhibition (IC50) was greater than 10 µM in the assay with HepG2; 8.9 µM in the assay with A-375; 2.5 µM in the assay with U-251; 3.55 µM in the assay on B16; 3.8 µM in assay [1]; greater than 10 µM in the assay with HUVEC.

Regarding `CC1(C)C=Cc2c(ccc3c(=O)c(-c4ccc5c(c4)OCO5)coc23)O1`, the IC50 (in the assay with HepG2; in the assay on A-375; in the assay on U-251; in the assay on B16; in assay [1]; with HUVEC) was greater than 10 µM each time.

As to `COc1cc(OC)c(-c2coc3cc(OCc4ccc(C(F)(F)F)cc4)ccc3c2=O)cc1OC`, the IC50 is 0.89 µM in the assay on HepG2; 2.28 µM in the assay with A-375; 3.75 µM in the assay with U-251; 5.4 µM in the assay on B16; 2.44 µM in assay [1]; greater than 10 µM with HUVEC.

Consider `COc1cc(OC)c(-c2coc3cc(OCc4ccc(Cl)cc4)ccc3c2=O)cc1OC`, for which the IC50 was determined as 0.94 µM in the assay with HepG2; 1.02 µM with A-375; 0.47 µM with U-251; 2.4 µM with B16; 4.45 µM in assay [1]; 4.4 µM in the assay on HUVEC.

For `COc1ccccc1-c1coc2c3c(ccc2c1=O)OC(C)(C)C=C3`, the concentration for half-maximal inhibition (IC50) (in the assay on HepG2; in the assay with A-375; in the assay with U-251; in the assay with B16; in assay [1]; in the assay on HUVEC) was greater than 10 µM each time.

As to `COc1cc(OC)c(-c2coc3cc(OCc4ccccc4C#N)ccc3c2=O)cc1OC`, the IC50 with HepG2 is greater than 10 µM; in the assay on A-375, 0.99 µM; in the assay with U-251 it was 0.98 µM; in the assay with B16, 2.14 µM; in assay [1], greater than 10 µM; in the assay with HUVEC, greater than 10 µM.

As for `COc1cc(OC)c(-c2coc3cc(OCc4ccc([N+](=O)[O-])cc4)ccc3c2=O)cc1OC`, the IC50 with HepG2 is 2.5 µM; in the assay on A-375 it was greater than 10 µM; in the assay with U-251, 9.4 µM; in the assay on B16 it was greater than 10 µM; in assay [1], greater than 10 µM; with HUVEC, greater than 10 µM.

Turning to `COc1ccc(-c2coc3c4c(ccc3c2=O)OC(C)(C)C=C4)c(OC)c1`, the IC50 (in the assay on HepG2; in the assay with A-375; in the assay on U-251; in the assay on B16; in assay [1]; with HUVEC) was greater than 10 µM in each case.

For `CCOc1ccc(-c2coc3c4c(ccc3c2=O)OC(C)(C)C=C4)cc1`, the half-maximal inhibitory concentration (IC50) (in the assay with HepG2; in the assay with A-375; in the assay on U-251; with B16; in assay [1]; with HUVEC) was greater than 10 µM throughout.

As to `CC1(C)C=Cc2c(ccc3c(=O)c(-c4ccc5c(c4)OCCO5)coc23)O1`, the IC50 (in the assay with HepG2; in the assay with A-375; in the assay with U-251; with B16; in assay [1]; with HUVEC) was greater than 10 µM in each case.

For the compound `COc1cccc(C(=O)Oc2ccc3c(=O)c(-c4cc(OC)c(OC)cc4OC)coc3c2)c1`, the IC50 (with HepG2; with A-375; with U-251; with B16; in assay [1]; with HUVEC) was greater than 10 µM each time.

For the compound `COc1ccc(-c2coc3c4c(ccc3c2=O)OC(C)(C)C=C4)cc1OC`, the IC50 (with HepG2; in the assay on A-375; in the assay with U-251; with B16; in assay [1]; in the assay with HUVEC) was greater than 10 µM throughout.

For the compound `COc1cc(OC)c(-c2coc3cc(OC(=O)Cc4cccc(C(F)(F)F)c4)ccc3c2=O)cc1OC`, the IC50 (with HepG2; in the assay on A-375; in the assay on U-251; in the assay with B16; in assay [1]; with HUVEC) was greater than 10 µM throughout.

`CC1(C)C=Cc2c(ccc3c(=O)c(-c4ccc(Cl)c(C(F)(F)F)c4)coc23)O1`: the IC50 (in the assay on HepG2; with A-375; in the assay with U-251; in the assay on B16; in assay [1]; in the assay on HUVEC) was greater than 10 µM throughout.

On to `CC1(C)C=Cc2c(ccc3c(=O)c(-c4ccc(O)cc4)coc23)O1`, for which the IC50 (in the assay with HepG2; in the assay with A-375; in the assay with U-251; with B16; in assay [1]; with HUVEC) was greater than 10 µM each time.

Consider `COc1cc(OC)c(-c2coc3cc(OCc4cccc(Cl)c4)ccc3c2=O)cc1OC`, for which the IC50 in the assay with HepG2 was 0.75 µM; in the assay on A-375, 0.98 µM; with U-251 it was greater than 10 µM; in the assay on B16 it was 2.28 µM; in assay [1], 1.33 µM; in the assay on HUVEC, greater than 10 µM.

Regarding `COc1cc(OC)c(-c2coc3cc(OCc4ccccc4Cl)ccc3c2=O)cc1OC`, the IC50 with HepG2 is 1.69 µM; with A-375, 2.02 µM; in the assay on U-251, greater than 10 µM; with B16, 4.18 µM; in assay [1], 2.45 µM; in the assay on HUVEC it was greater than 10 µM.

In the case of `COc1cc(OC)c(-c2coc3cc(OCc4ccccc4)ccc3c2=O)cc1OC`, the IC50 in the assay with HepG2 was 1.32 µM; in the assay with A-375 it was 1.64 µM; with U-251 it was 6.75 µM; in the assay with B16, 2.33 µM; in assay [1] it was 2.28 µM; in the assay with HUVEC, 9.75 µM.

Regarding `COc1ccc(-c2coc3c4c(ccc3c2=O)OC(C)(C)C=C4)cc1`, the concentration for half-maximal inhibition (IC50) (in the assay on HepG2; in the assay on A-375; in the assay with U-251; in the assay on B16; in assay [1]; in the assay with HUVEC) was greater than 10 µM each time.

For `CC1(C)C=Cc2c(ccc3c(=O)c(-c4cccc(C=O)c4)coc23)O1`, the IC50 (in the assay with HepG2; with A-375; in the assay on U-251; in the assay with B16; in assay [1]; in the assay with HUVEC) was greater than 10 µM each time.

Consider `C=CCOc1ccc2c(=O)c(-c3cc(OC)c(OC)cc3OC)coc2c1`, for which the IC50 in the assay on HepG2 was 3.45 µM; in the assay with A-375, 4.75 µM; in the assay on U-251, 5.9 µM; in the assay on B16, 5.1 µM; in assay [1] it was 6.6 µM; in the assay with HUVEC, greater than 10 µM.

For the compound `COc1cc(OC)c(-c2coc3cc(OCc4ccc(F)cc4)ccc3c2=O)cc1OC`, the half-maximal inhibitory concentration (IC50) in the assay on HepG2 is 1 µM; in the assay on A-375, 1.72 µM; with U-251, 3.2 µM; in the assay with B16, 1.12 µM; in assay [1], 0.95 µM; in the assay on HUVEC it was greater than 10 µM.

With `C#CCOc1ccc2c(=O)c(-c3cc(OC)c(OC)cc3OC)coc2c1`, the IC50 was 4.95 µM in the assay with HepG2; 3.68 µM with A-375; 6.45 µM in the assay on U-251; 4.5 µM with B16; 8.05 µM in assay [1]; greater than 10 µM in the assay on HUVEC.

Take `COc1ccc(OC)c(-c2coc3c4c(ccc3c2=O)OC(C)(C)C=C4)c1`: the IC50 (in the assay on HepG2; in the assay with A-375; in the assay with U-251; in the assay on B16; in assay [1]; in the assay with HUVEC) was greater than 10 µM each time.

Regarding `CC1(C)C=Cc2c(ccc3c(=O)c(-c4ccc(C(F)(F)F)cc4)coc23)O1`, the IC50 is greater than 10 µM with HepG2; 7.25 µM with A-375; 5.85 µM in the assay on U-251; 1.91 µM with B16; 7 µM in assay [1]; greater than 10 µM with HUVEC.

As for `COc1cc(OC)c(-c2coc3cc(OCc4ccc(Br)cc4)ccc3c2=O)cc1OC`, the IC50 with HepG2 is 1.05 µM; in the assay with A-375, 1 µM; with B16 it was 1.18 µM; in assay [1], 1.98 µM; in the assay with HUVEC it was greater than 10 µM.

On to `COc1cc(OC)c(-c2coc3cc(OCc4ccc(C#N)cc4)ccc3c2=O)cc1OC`, for which the IC50 is 4.23 µM in the assay on HepG2; 1.55 µM in the assay on A-375; 6.18 µM in the assay with U-251; 7 µM in the assay with B16; 4.22 µM in assay [1].

For the origin of these results see ChEMBL document CHEMBL3352483, “Synthesis, structure-activity relationships and biological evaluation of barbigerone analogues as anti-proliferative and anti-angiogenesis agents” (Bioorg Med Chem Lett, 2014).
